# From ChEMBL document CHEMBL2040828 (J Med Chem, 2012)
# pEC50, pIC50: −log10 of the molar value.
# System: not listed separately
# Test: Irreversible inhibition of hepatitis C virus NS5B polymerase
# Parameters: species or system Hepacivirus hominis
# Settings: not given; call rule not given here
row,Compound,pIC50
1,O=C(NS(=O)(=O)C1CC1)c1c(-c2ccc[nH]c2=O)c2cc(F)ccc2n1Cc1cc([N+](=O)[O-])ccc1F,8.30
2,Nc1cc(Cn2c(C(=O)O)c(-c3ccc[nH]c3=O)c3cc(Cl)ccc32)ccn1,7.28
3,Cc1ccc2c(c1)c(-c1ccc[nH]c1=O)c(C(=O)NS(=O)(=O)C1CC1)n2Cc1cc(S(C)(=O)=O)ccc1F,8.22
4,CCc1ccc2c(c1)c(-c1ccc[nH]c1=O)c(C(=O)O)n2Cc1cc([N+](=O)[O-])ccc1F,8.30
5,O=C(NS(=O)(=O)C1CC1)c1c(-c2ccc[nH]c2=O)c2cc(Cl)ccc2n1Cc1cc([N+](=O)[O-])ccc1F,8.22

# More lines, in order of rising pIC50, values ahead:
row,pIC50,Compound
1,7.92,Cc1ccc2c(c1)c(-c1ccc(C)[nH]c1=O)c(C(=O)NS(=O)(=O)C1CC1)n2Cc1cc([N+](=O)[O-])ccc1F
2,8.15,Cc1ccc2c(c1)c(-c1ccc[nH]c1=O)c(C(=O)NS(=O)(=O)C1CC1)n2Cc1cc([N+](=O)[O-])ccc1Cl
3,8.15,Cc1ccc2c(c1)c(-c1ccc[nH]c1=O)c(C(=O)N[S+]([O-])C(C)C)n2Cc1cc([N+](=O)[O-])ccc1F (stereo not drawn)
4,8.70,CCc1ccc2c(c1)c(-c1ccc[nH]c1=O)c(C(=O)NS(=O)(=O)C1CC1)n2Cc1cc(S(C)(=O)=O)c(Cl)cc1F

# System: Hepatitis C virus
# Test: Antiviral activity against HCV by cell based replicon assay
# Type: functional, organism-based, Hepacivirus hominis
# Settings: not given
row,Compound,pEC50
1,O=C(NS(=O)(=O)C1CC1)c1c(-c2ccc[nH]c2=O)c2cc(F)ccc2n1Cc1cc([N+](=O)[O-])ccc1F,8.22
2,Cc1ccc2c(c1)c(-c1ccc[nH]c1=O)c(C(=O)NS(=O)(=O)C1CC1)n2Cc1cc(S(C)(=O)=O)ccc1F,6.24
3,CCc1ccc2c(c1)c(-c1ccc[nH]c1=O)c(C(=O)O)n2Cc1cc([N+](=O)[O-])ccc1F,9.00
4,O=C(NS(=O)(=O)C1CC1)c1c(-c2ccc[nH]c2=O)c2cc(Cl)ccc2n1Cc1cc([N+](=O)[O-])ccc1F,8.30

# The remaining lines, values ahead:
row,pEC50,Compound
1,8.05,Cc1ccc2c(c1)c(-c1ccc(C)[nH]c1=O)c(C(=O)NS(=O)(=O)C1CC1)n2Cc1cc([N+](=O)[O-])ccc1F
2,7.80,Cc1ccc2c(c1)c(-c1ccc[nH]c1=O)c(C(=O)NS(=O)(=O)C1CC1)n2Cc1cc([N+](=O)[O-])ccc1Cl
3,8.70,Cc1ccc2c(c1)c(-c1ccc[nH]c1=O)c(C(=O)N[S+]([O-])C(C)C)n2Cc1cc([N+](=O)[O-])ccc1F (stereo not drawn)
4,7.22,CCc1ccc2c(c1)c(-c1ccc[nH]c1=O)c(C(=O)NS(=O)(=O)C1CC1)n2Cc1cc(S(C)(=O)=O)c(Cl)cc1F

# System: not listed separately
# Test: AUC in rat at 10 mg/kg, po
# Type: ADME, organism-based
# Parameters: dose 10 mg/kg, route oral
# Settings: plasma
# Outline: (§1)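 Single-dose pharmacokinetics: rats were dosed at 10 mg/kg, and monkeys and dogs at 3 mg/kg. Oral AUC, clearance, half-life and bioavailability were determined. All doses were given in 0.4% MC vehicle.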
row,AUC [µM·h],Compound
1,18,CCc1ccc2c(c1)c(-c1ccc[nH]c1=O)c(C(=O)O)n2Cc1cc([N+](=O)[O-])ccc1F
2,0.3,O=C(NS(=O)(=O)C1CC1)c1c(-c2ccc[nH]c2=O)c2cc(Cl)ccc2n1Cc1cc([N+](=O)[O-])ccc1F

# System: not listed separately
# Test: Oral bioavailability in rat at 10 mg/kg
# Type: ADME, organism-based
# Settings: in vivo
# Outline: as §1
row,bioavailability [%],Compound
1,37,CCc1ccc2c(c1)c(-c1ccc[nH]c1=O)c(C(=O)O)n2Cc1cc([N+](=O)[O-])ccc1F

# System: not listed separately
# Test: Half life in rat at 10 mg/kg, iv
# Type: ADME, organism-based
# Parameters: dose 10 mg/kg, route intravenous
# Settings: in vivo
# Outline: as §1
row,half-life [h],Compound
1,8.2,CCc1ccc2c(c1)c(-c1ccc[nH]c1=O)c(C(=O)O)n2Cc1cc([N+](=O)[O-])ccc1F

# System: not listed separately
# Test: Clearance in rat at 10 mg/kg
# Type: ADME, organism-based
# Parameters: dose 10 mg/kg
# Settings: in vivo
# Outline: as §1
row,clearance [mL/min/kg],Compound
1,8,CCc1ccc2c(c1)c(-c1ccc[nH]c1=O)c(C(=O)O)n2Cc1cc([N+](=O)[O-])ccc1F

# System: not listed separately
# Test: Drug level in rat liver at 10 mg/kg, iv after 6 hrs
# Type: ADME, organism-based
# Parameters: dose 10 mg/kg, route intravenous
# Settings: read-out: Drug uptake
row,concentration at 6 h [nM],Compound
1,460,CCc1ccc2c(c1)c(-c1ccc[nH]c1=O)c(C(=O)O)n2Cc1cc([N+](=O)[O-])ccc1F

# System: not listed separately
# Test: AUC in monkey at 3 mg/kg, po
# Type: ADME, organism-based, Macaca mulatta
# Parameters: dose 3 mg/kg, route oral
# Settings: rhesus monkey, plasma
# Outline: as §1
row,AUC [µM·h],Compound
1,3.4,CCc1ccc2c(c1)c(-c1ccc[nH]c1=O)c(C(=O)O)n2Cc1cc([N+](=O)[O-])ccc1F

# System: not listed separately
# Test: Oral bioavailability in monkey at 3 mg/kg
# Type: ADME, organism-based, Macaca mulatta
# Settings: rhesus monkey, in vivo
# Outline: as §1
row,bioavailability [%],Compound
1,30,CCc1ccc2c(c1)c(-c1ccc[nH]c1=O)c(C(=O)O)n2Cc1cc([N+](=O)[O-])ccc1F

# System: not listed separately
# Test: Half life in monkey at 3 mg/kg, iv
# Type: ADME, organism-based, Macaca mulatta
# Parameters: dose 3 mg/kg, route intravenous
# Settings: rhesus monkey, in vivo
# Outline: as §1
row,half-life [h],Compound
1,1.3,CCc1ccc2c(c1)c(-c1ccc[nH]c1=O)c(C(=O)O)n2Cc1cc([N+](=O)[O-])ccc1F

# System: not listed separately
# Test: Clearance in monkey at 3 mg/kg
# Type: ADME, organism-based, Macaca mulatta
# Parameters: dose 3 mg/kg
# Settings: rhesus monkey, in vivo
# Outline: as §1
row,clearance [mL/min/kg],Compound
1,10,CCc1ccc2c(c1)c(-c1ccc[nH]c1=O)c(C(=O)O)n2Cc1cc([N+](=O)[O-])ccc1F

# System: not listed separately
# Test: AUC in dog at 3 mg/kg, po
# Type: ADME, organism-based, Canis lupus familiaris
# Parameters: dose 3 mg/kg, route oral
# Settings: plasma
# Outline: as §1
row,AUC [µM·h],Compound
1,11,CCc1ccc2c(c1)c(-c1ccc[nH]c1=O)c(C(=O)O)n2Cc1cc([N+](=O)[O-])ccc1F

# System: not listed separately
# Test: Oral bioavailability in dog at 3 mg/kg
# Type: ADME, organism-based, Canis lupus familiaris
# Settings: in vivo
# Outline: as §1
row,bioavailability [%],Compound
1,95,CCc1ccc2c(c1)c(-c1ccc[nH]c1=O)c(C(=O)O)n2Cc1cc([N+](=O)[O-])ccc1F

# System: not listed separately
# Test: Half life in dog at 3 mg/kg, iv
# Type: ADME, organism-based, Canis lupus familiaris
# Parameters: dose 3 mg/kg, route intravenous
# Settings: in vivo
# Outline: as §1
row,half-life [h],Compound
1,1.2,CCc1ccc2c(c1)c(-c1ccc[nH]c1=O)c(C(=O)O)n2Cc1cc([N+](=O)[O-])ccc1F

# System: not listed separately
# Test: Clearance in dog at 3 mg/kg
# Type: ADME, organism-based, Canis lupus familiaris
# Parameters: dose 3 mg/kg
# Settings: in vivo
# Outline: as §1
row,clearance [mL/min/kg],Compound
1,10,CCc1ccc2c(c1)c(-c1ccc[nH]c1=O)c(C(=O)O)n2Cc1cc([N+](=O)[O-])ccc1F

# System: Plasma
# Test: Metabolic stability in rat plasma up to 3 hrs
# Type: ADME, cell-free
# Settings: not given
row,Stability,Compound
1,Stable,CCc1ccc2c(c1)c(-c1ccc[nH]c1=O)c(C(=O)O)n2Cc1cc([N+](=O)[O-])ccc1F

# System: Plasma
# Test: Metabolic stability in monkey plasma up to 3 hrs
# Type: ADME, cell-free, Macaca mulatta
# Settings: rhesus monkey
row,Stability,Compound
1,Stable,CCc1ccc2c(c1)c(-c1ccc[nH]c1=O)c(C(=O)O)n2Cc1cc([N+](=O)[O-])ccc1F

# System: Plasma
# Test: Metabolic stability in dog plasma up to 3 hrs
# Type: ADME, cell-free, Canis lupus familiaris
# Settings: not given
row,Stability,Compound
1,Stable,CCc1ccc2c(c1)c(-c1ccc[nH]c1=O)c(C(=O)O)n2Cc1cc([N+](=O)[O-])ccc1F

# System: Plasma
# Test: Metabolic stability in human plasma up to 3 hrs
# Type: ADME, cell-free
# Settings: not given
row,Stability,Compound
1,Stable,CCc1ccc2c(c1)c(-c1ccc[nH]c1=O)c(C(=O)O)n2Cc1cc([N+](=O)[O-])ccc1F

# Target: Cytochrome P450 2D6 (Homo sapiens, UniProt P10635)
# Test: Inhibition of CYP2D6 up to 30 uM
# Type: ADME
# Settings: not given
# Cytochrome P450 2D6, sequence (P10635 whole entry): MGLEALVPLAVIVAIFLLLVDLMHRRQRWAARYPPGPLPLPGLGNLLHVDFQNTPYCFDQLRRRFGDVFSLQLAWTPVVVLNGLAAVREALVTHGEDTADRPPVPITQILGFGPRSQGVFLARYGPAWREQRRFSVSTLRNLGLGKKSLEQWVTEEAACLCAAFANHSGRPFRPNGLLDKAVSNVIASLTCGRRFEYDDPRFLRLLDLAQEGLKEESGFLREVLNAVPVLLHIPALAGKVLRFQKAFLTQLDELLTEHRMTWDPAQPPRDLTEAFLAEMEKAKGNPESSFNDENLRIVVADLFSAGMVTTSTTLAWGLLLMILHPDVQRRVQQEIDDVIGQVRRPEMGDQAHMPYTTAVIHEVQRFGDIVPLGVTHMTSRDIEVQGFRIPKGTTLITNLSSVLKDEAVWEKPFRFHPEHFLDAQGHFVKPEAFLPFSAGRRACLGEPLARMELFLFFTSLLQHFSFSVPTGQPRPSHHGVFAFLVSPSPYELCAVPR
row,inhibition (INH),Compound
1,Not Active,CCc1ccc2c(c1)c(-c1ccc[nH]c1=O)c(C(=O)O)n2Cc1cc([N+](=O)[O-])ccc1F

# Target: Cytochrome P450 3A4 (Homo sapiens, UniProt P08684)
# Test: Inhibition of CYP3A4 up to 30 uM
# Type: ADME
# Settings: not given
# Cytochrome P450 3A4, sequence (P08684 whole entry): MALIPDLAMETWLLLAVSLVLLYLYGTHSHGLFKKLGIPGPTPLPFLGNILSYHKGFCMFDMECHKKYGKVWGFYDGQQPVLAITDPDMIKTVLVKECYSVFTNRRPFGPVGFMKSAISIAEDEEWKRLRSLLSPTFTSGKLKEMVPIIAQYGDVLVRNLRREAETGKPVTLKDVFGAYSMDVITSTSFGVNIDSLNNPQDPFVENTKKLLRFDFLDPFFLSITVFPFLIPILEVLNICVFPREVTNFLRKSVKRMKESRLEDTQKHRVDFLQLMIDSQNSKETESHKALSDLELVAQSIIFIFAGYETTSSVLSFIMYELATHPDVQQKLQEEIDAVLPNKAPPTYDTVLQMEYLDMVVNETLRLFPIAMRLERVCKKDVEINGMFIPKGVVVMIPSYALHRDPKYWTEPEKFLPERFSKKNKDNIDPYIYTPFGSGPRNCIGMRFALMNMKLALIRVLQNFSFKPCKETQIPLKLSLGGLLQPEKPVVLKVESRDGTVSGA
row,inhibition (INH),Compound
1,Not Active,CCc1ccc2c(c1)c(-c1ccc[nH]c1=O)c(C(=O)O)n2Cc1cc([N+](=O)[O-])ccc1F

# Target: Cytochrome P450 2C9 (Homo sapiens, UniProt P11712)
# Test: Inhibition of CYP2C9 up to 30 uM
# Type: ADME
# Settings: not given
# Cytochrome P450 2C9, sequence (P11712 whole entry): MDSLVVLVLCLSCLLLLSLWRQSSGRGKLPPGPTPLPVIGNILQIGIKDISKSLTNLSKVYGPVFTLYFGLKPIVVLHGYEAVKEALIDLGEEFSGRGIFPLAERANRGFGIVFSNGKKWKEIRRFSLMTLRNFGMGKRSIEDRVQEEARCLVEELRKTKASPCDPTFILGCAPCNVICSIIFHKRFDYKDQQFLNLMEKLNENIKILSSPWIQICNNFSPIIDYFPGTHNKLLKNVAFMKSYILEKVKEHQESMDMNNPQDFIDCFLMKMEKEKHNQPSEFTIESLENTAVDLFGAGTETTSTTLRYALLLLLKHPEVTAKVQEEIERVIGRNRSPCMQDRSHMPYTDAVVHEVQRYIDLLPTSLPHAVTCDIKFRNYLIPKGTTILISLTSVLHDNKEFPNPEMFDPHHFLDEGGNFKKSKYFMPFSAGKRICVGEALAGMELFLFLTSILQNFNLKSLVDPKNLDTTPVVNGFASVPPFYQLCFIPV
row,inhibition (INH),Compound
1,Not Active,CCc1ccc2c(c1)c(-c1ccc[nH]c1=O)c(C(=O)O)n2Cc1cc([N+](=O)[O-])ccc1F

# System: not listed separately
# Test: Induction of cytochrome P450 activity at 10 uM
# Type: ADME
# Settings: not given
row,Activity,Compound
1,Not Active,CCc1ccc2c(c1)c(-c1ccc[nH]c1=O)c(C(=O)O)n2Cc1cc([N+](=O)[O-])ccc1F

# Target: T1, Lupus La protein (Homo sapiens, UniProt P05455)
# T1 sequence (P05455 whole entry): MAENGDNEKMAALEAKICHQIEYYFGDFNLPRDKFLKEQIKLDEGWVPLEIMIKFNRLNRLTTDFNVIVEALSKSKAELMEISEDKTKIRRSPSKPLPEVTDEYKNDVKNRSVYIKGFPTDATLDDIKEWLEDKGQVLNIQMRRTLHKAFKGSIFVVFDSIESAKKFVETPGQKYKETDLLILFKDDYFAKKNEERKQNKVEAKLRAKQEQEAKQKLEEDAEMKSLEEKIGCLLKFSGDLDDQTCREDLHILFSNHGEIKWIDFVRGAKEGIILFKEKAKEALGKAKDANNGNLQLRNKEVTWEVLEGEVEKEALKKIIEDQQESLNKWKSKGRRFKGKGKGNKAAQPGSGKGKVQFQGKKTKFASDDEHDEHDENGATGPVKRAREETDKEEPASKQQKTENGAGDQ
# Test: Binding affinity to human La antigen by NMR based ALARM assay
# Type: ADME
# Settings: not given
# Outline: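 NMR-based ALARM assay. The compound was incubated with human La antigen, and NMR was used to monitor reaction with the antigen's reactive thiols.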
row,Activity,Compound
1,Not Active,CCc1ccc2c(c1)c(-c1ccc[nH]c1=O)c(C(=O)O)n2Cc1cc([N+](=O)[O-])ccc1F

# System: Salmonella typhimurium
# Test: Mutagenic activity in Salmonella typhimurium by mini-AMES test in presence of S9 fraction
# Type: toxicity, organism-based
# Settings: salmonella enterica subsp. enterica serovar typhimurium
row,Compound,Activity
1,CCc1ccc2c(c1)c(-c1ccc[nH]c1=O)c(C(=O)O)n2Cc1cc([N+](=O)[O-])ccc1F,Non-toxic

# System: Salmonella typhimurium
# Test: Mutagenic activity in Salmonella typhimurium by mini-AMES test in absence of S9 fraction
# Type: toxicity, organism-based
# Settings: salmonella enterica subsp. enterica serovar typhimurium
row,Compound,Activity
1,CCc1ccc2c(c1)c(-c1ccc[nH]c1=O)c(C(=O)O)n2Cc1cc([N+](=O)[O-])ccc1F,Non-toxic

# System: not listed separately
# Test: Mutagenic activity in micronuclei assessed as induction of chromosomal damage
# Settings: not given
row,Compound,Activity
1,CCc1ccc2c(c1)c(-c1ccc[nH]c1=O)c(C(=O)O)n2Cc1cc([N+](=O)[O-])ccc1F,Non-toxic
